Data taken from ChEMBL document CHEMBL3232844, “Synthesis and structure activity relationships of schweinfurthin indoles” (2014).

Experiments:
Format in all cases: functional
[1] = test system: CCRF-CEM; assay: Cytotoxicity against human CCRF-CEM cells
[2] = test system: K562; assay: Cytotoxicity against human K562 cells
Procedure, shortened: (§1)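 Tested in a 60-cell-line human tumor panel screen; the read-out is growth inhibition, reported as GI50 for each cell line.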

[3] = test system: MOLT-4; assay: Cytotoxicity against human MOLT4 cells; procedure, shortened: as §1
[4] = test system: A549; assay: Cytotoxicity against human A549 cells; procedure, shortened: as §1
[5] = Cytotoxicity against human EKVX cells; procedure, shortened: as §1
[6] = test system: HOP-62; assay: Cytotoxicity against human HOP62 cells; procedure, shortened: as §1
[7] = test system: NCI-H226; assay: Cytotoxicity against human NCI-H226 cells; procedure, shortened: as §1
[8] = test system: NCI-H23; assay: Cytotoxicity against human NCI-H23 cells; procedure, shortened: as §1
[9] = test system: COLO 205; assay: Cytotoxicity against human COLO205 cells; procedure, shortened: as §1
[10] = test system: HCC 2998; assay: Cytotoxicity against human HCC2998 cells; procedure, shortened: as §1
[11] = Cytotoxicity against human HCT15 cells; procedure, shortened: as §1
[12] = test system: HT-29; assay: Cytotoxicity against human HT-29 cells; procedure, shortened: as §1
[13] = test system: KM12; assay: Cytotoxicity against human KM12 cells; procedure, shortened: as §1
[14] = test system: SF-295; assay: Cytotoxicity against human SF295 cells; procedure, shortened: as §1
[15] = test system: SF-539; assay: Cytotoxicity against human SF539 cells; procedure, shortened: as §1
[16] = test system: SNB-19; assay: Cytotoxicity against human SNB19 cells; procedure, shortened: as §1
[17] = test system: SNB-75; assay: Cytotoxicity against human SNB75 cells
Procedure, shortened: (§2)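 Cell line run as part of the 60-cell-line screening panel; growth inhibition was reported as a GI50 for each line.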

[18] = test system: U-251; assay: Cytotoxicity against human U251 cells; procedure, shortened: as §2
[19] = test system: LOX IMVI; assay: Cytotoxicity against human LOXIMVI cells; procedure, shortened: as §1
[20] = test system: M14; assay: Cytotoxicity against human M14 cells; procedure, shortened: as §1
[21] = test system: NCI-H322M; assay: Cytotoxicity against human NCI-H322M cells; procedure, shortened: as §1
[22] = test system: NCI-H460; assay: Cytotoxicity against human NCI-H460 cells; procedure, shortened: as §1
[23] = test system: SK-MEL-2; assay: Cytotoxicity against human SK-MEL-2 cells; procedure, shortened: as §1
[24] = test system: SK-MEL-5; assay: Cytotoxicity against human SK-MEL-5 cells; procedure, shortened: as §1
[25] = Cytotoxicity against human UACC257 cells; procedure, shortened: as §2
[26] = Cytotoxicity against human UACC62 cells; procedure, shortened: as §2
[27] = Cytotoxicity against human OVCAR3 cells; procedure, shortened: as §1
[28] = Cytotoxicity against human OVCAR4 cells; procedure, shortened: as §1
[29] = Cytotoxicity against human OVCAR5 cells; procedure, shortened: as §1
[30] = Cytotoxicity against human OVCAR8 cells; procedure, shortened: as §1
[31] = Cytotoxicity against human NCI-ADR-RES cells; procedure, shortened: as §1
[32] = test system: SK-OV-3; assay: Cytotoxicity against human SKOV3 cells; procedure, shortened: as §1
[33] = test system: A498; assay: Cytotoxicity against human A498 cells; procedure, shortened: as §1
[34] = test system: ACHN; assay: Cytotoxicity against human ACHN cells; procedure, shortened: as §1
[35] = test system: CAKI-1; assay: Cytotoxicity against human Caki1 cells; procedure, shortened: as §1
[36] = test system: RXF 393; assay: Cytotoxicity against human RXF393 cells; procedure, shortened: as §1
[37] = test system: TK-10; assay: Cytotoxicity against human TK10 cells; procedure, shortened: as §2
[38] = Cytotoxicity against human UO31 cells; procedure, shortened: as §2
[39] = test system: DU-145; assay: Cytotoxicity against human DU145 cells; procedure, shortened: as §1
[40] = test system: MCF7; assay: Cytotoxicity against human MCF7 cells; procedure, shortened: as §1
[41] = test system: MDA-MB-231; assay: Cytotoxicity against human MDA-MB-231 cells; procedure, shortened: as §1
[42] = test system: BT-549; assay: Cytotoxicity against human BT549 cells; procedure, shortened: as §1
[43] = test system: T47D; assay: Cytotoxicity against human T47D cells; procedure, shortened: as §2
[44] = test system: MDA-MB-468; assay: Cytotoxicity against human MDA-MB-468 cells; procedure, shortened: as §1
[45] = read-out: pLC50 (the source's name) (converted)

## COc1cc(/C=C/c2cc(O)c3cc(CC=C(C)C)[nH]c3c2)cc2c1O[C@]1(C)CC[C@@H](O)C(C)(C)[C@H]1C2
[1]
  GI50: 0.741 µM
[1]; [45]
  CC50: > 100 µM
[1]; read-out: pTGI (converted)
  TGI: > 100 µM
[2]
  GI50: 2.04 µM
[2]; [45]
  CC50: > 100 µM
[2]; read-out: pTGI (converted)
  TGI: > 100 µM
[3]
  GI50: 0.813 µM
[3]; [45]
  CC50: > 100 µM
[3]; read-out: pTGI (converted)
  TGI: > 100 µM
[4]
  GI50: 6.31 µM
[4]; [45]
  CC50: > 100 µM
[4]; read-out: pTGI (converted)
  TGI: > 100 µM
[5]
  GI50: 4.79 µM
[5]; [45]
  CC50: > 100 µM
[5]; read-out: pTGI (converted)
  TGI: > 100 µM
[6]
  GI50: 0.832 µM
[6]; [45]
  CC50: > 100 µM
[6]; read-out: pTGI (converted)
  TGI: 46.8 µM
[7]
  GI50: 57.5 µM
[7]; [45]
  CC50: > 100 µM
[7]; read-out: pTGI (converted)
  TGI: > 100 µM
[8]
  GI50: 6.31 µM
[8]; [45]
  CC50: > 100 µM
[8]; read-out: pTGI (converted)
  TGI: > 100 µM
[9]
  GI50: 2.75 µM
[9]; [45]
  CC50: 22.4 µM
[9]; read-out: pTGI (converted)
  TGI: 8.32 µM
[10]
  GI50: 9.55 µM
[10]; [45]
  CC50: > 100 µM
[10]; read-out: pTGI (converted)
  TGI: > 100 µM
[11]; HCT-15
  GI50: 1.45 µM
[11]; HCT-15, read-out: pLC50 (the source's name) (converted)
  CC50: > 100 µM
[11]; HCT-15, read-out: pTGI (converted)
  TGI: 17.4 µM
[12]
  GI50: 2.63 µM
[12]; [45]
  CC50: 79.4 µM
[12]; read-out: pTGI (converted)
  TGI: 18.6 µM
[13]
  GI50: 2.04 µM
[13]; [45]
  CC50: 74.1 µM
[13]; read-out: pTGI (converted)
  TGI: 10.5 µM
[14]; read-out: GI50
  GI50: 0.29 µM
[14]; read-out: pGI50 (converted)
  GI50: 0.288 µM
[14]; [45]
  CC50: 51.3 µM
[14]; read-out: pTGI (converted)
  TGI: 1.51 µM
[15]
  GI50: 0.324 µM
[15]; [45]
  CC50: 83.2 µM
[15]; read-out: pTGI (converted)
  TGI: 2.75 µM
[16]
  GI50: 2.63 µM
[16]; [45]
  CC50: > 100 µM
[16]; read-out: pTGI (converted)
  TGI: > 100 µM
[17]
  GI50: 0.49 µM
[17]; [45]
  CC50: > 100 µM
[17]; read-out: pTGI (converted)
  TGI: > 100 µM
[18]
  GI50: 0.603 µM
[18]; [45]
  CC50: > 100 µM
[18]; read-out: pTGI (converted)
  TGI: > 100 µM
[19]
  GI50: 2.82 µM
[19]; [45]
  CC50: > 100 µM
[19]; read-out: pTGI (converted)
  TGI: 75.9 µM
[20]
  GI50: 1.66 µM
[20]; [45]
  CC50: 63.1 µM
[20]; read-out: pTGI (converted)
  TGI: 9.33 µM
[21]
  GI50: 32.4 µM
[21]; [45]
  CC50: > 100 µM
[21]; read-out: pTGI (converted)
  TGI: > 100 µM
[22]
  GI50: 3.31 µM
[22]; [45]
  CC50: > 100 µM
[22]; read-out: pTGI (converted)
  TGI: > 100 µM
[23]
  GI50: 1.95 µM
[23]; [45]
  CC50: > 100 µM
[23]; read-out: pTGI (converted)
  TGI: > 100 µM
[24]
  GI50: 1.41 µM
[24]; [45]
  CC50: 7.24 µM
[24]; read-out: pTGI (converted)
  TGI: 3.16 µM
[25]; UACC-257
  GI50: 12 µM
[25]; UACC-257, read-out: pLC50 (the source's name) (converted)
  CC50: > 100 µM
[25]; UACC-257, read-out: pTGI (converted)
  TGI: 81.3 µM
[26]; UACC-62
  GI50: 0.955 µM
[26]; UACC-62, read-out: pLC50 (the source's name) (converted)
  CC50: > 100 µM
[26]; UACC-62, read-out: pTGI (converted)
  TGI: 7.59 µM
[27]; OVCAR-3
  GI50: 43.7 µM
[27]; OVCAR-3, read-out: pLC50 (the source's name) (converted)
  CC50: > 100 µM
[27]; OVCAR-3, read-out: pTGI (converted)
  TGI: > 100 µM
[28]; OVCAR-4
  GI50: 28.8 µM
[28]; OVCAR-4, read-out: pLC50 (the source's name) (converted)
  CC50: > 100 µM
[28]; OVCAR-4, read-out: pTGI (converted)
  TGI: > 100 µM
[29]; OVCAR-5
  GI50: 25.7 µM
[29]; OVCAR-5, read-out: pLC50 (the source's name) (converted)
  CC50: > 100 µM
[29]; OVCAR-5, read-out: pTGI (converted)
  TGI: > 100 µM
[30]; OVCAR-8
  GI50: > 100 µM
[30]; OVCAR-8, read-out: pLC50 (the source's name) (converted)
  CC50: > 100 µM
[30]; OVCAR-8, read-out: pTGI (converted)
  TGI: > 100 µM
[31]
  GI50: 64.6 µM
[31]; [45]
  CC50: > 100 µM
[31]; read-out: pTGI (converted)
  TGI: > 100 µM
[32]
  GI50: 3.39 µM
  LC50: > 100 µM
[32]; read-out: pTGI (converted)
  TGI: > 100 µM
[33]
  GI50: 1.02 µM
[33]; [45]
  CC50: > 100 µM
[33]; read-out: pTGI (converted)
  TGI: 22.9 µM
[34]
  GI50: 7.08 µM
  LC50 (concentration killing 50% of cells): > 100 µM
[34]; read-out: pTGI (converted)
  TGI: > 100 µM
[35]
  GI50: 4.07 µM
  LC50: > 100 µM
[35]; read-out: pTGI (converted)
  TGI: 93.3 µM
[36]
  GI50: 0.0832 µM
  LC50: 11.2 µM
[36]; read-out: pTGI (converted)
  TGI: 0.447 µM
[37]
  GI50: 19.1 µM
  LC50: > 100 µM
[37]; read-out: pTGI (converted)
  TGI: > 100 µM
[38]; UO-31
  GI50: 0.479 µM
  LC50: > 100 µM
[38]; UO-31, read-out: pTGI (converted)
  TGI: 5.89 µM
[39]
  GI50: 8.13 µM
  LC50 (50% lethal concentration): > 100 µM
[39]; read-out: pTGI (converted)
  TGI: > 100 µM
[40]
  GI50: 2.45 µM
  LC50: > 100 µM
[40]; read-out: pTGI (converted)
  TGI: 50.1 µM
[41]
  GI50: 2.69 µM
  LC50: > 100 µM
[41]; read-out: pTGI (converted)
  TGI: 63.1 µM
[42]
  GI50: 3.72 µM
[42]; [45]
  CC50: > 100 µM
[42]; read-out: pTGI (converted)
  TGI: 50.1 µM
[43]
  GI50: 29.5 µM
[43]; [45]
  CC50: > 100 µM
[43]; read-out: pTGI (converted)
  TGI: > 100 µM
[44]
  GI50: 3.02 µM
  LC50: > 100 µM
[44]; read-out: pTGI (converted)
  TGI: 26.9 µM
